Source: ChEMBL document CHEMBL1139351, “Synthesis and biological evaluation of vinca alkaloids and phomopsin hybrids” (J Med Chem, 2009)
Calls of active or inactive are those of the source. The rule behind the calls is not given here.

How the values were obtained:
[1] = Inhibition of tubulin polymerization assessed as ratio of IC50 for compound to IC50 for vinblastin by UV spectrophotometry
Outline: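 Microtubular protein purified from mammalian brain. Drug added from ethanol at several concentrations to free tubulin at 0 °C, then shifted to 37 °C. Assembly followed as OD at 350 nm for 1 min. Maximum assembly rate compared with a drug-free sample, giving IC50. Ratio taken against a vinblastine IC50 measured the same day on the same tubulin preparation.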

KB = test: Cytotoxicity against human KB cells after 72 hrs; format: functional, cell-based
Outline: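 KB human cells; growth followed for 72 h of drug exposure; IC50 taken as the concentration giving 50% growth inhibition.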

[2] = Inhibition of tubulin polymerisation by UV spectrophotometry
Outline: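 Microtubular protein purified from mammalian brain. Drug in ethanol at several concentrations added to free tubulin at 0 °C, then shifted to 37 °C. Assembly followed as optical density at 350 nm for 1 min. Maximum assembly rate compared with a no-drug sample. IC50 derived from several concentrations and compared with vinblastine run the same day on the same tubulin preparation.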

[3] = molecular target: Tubulin beta-5 chain (Homo sapiens) (UniProt P07437); test: Inhibition of beta tubulin nucleotide site assessed as inhibition of displacement of cold GDP by [alpha32P]GTP at 20 uM by rapid filtration technique; parameters: scale not given: the % may be the effect or the level left
Sequence of Tubulin beta-5 chain (Homo sapiens) (P07437 whole entry): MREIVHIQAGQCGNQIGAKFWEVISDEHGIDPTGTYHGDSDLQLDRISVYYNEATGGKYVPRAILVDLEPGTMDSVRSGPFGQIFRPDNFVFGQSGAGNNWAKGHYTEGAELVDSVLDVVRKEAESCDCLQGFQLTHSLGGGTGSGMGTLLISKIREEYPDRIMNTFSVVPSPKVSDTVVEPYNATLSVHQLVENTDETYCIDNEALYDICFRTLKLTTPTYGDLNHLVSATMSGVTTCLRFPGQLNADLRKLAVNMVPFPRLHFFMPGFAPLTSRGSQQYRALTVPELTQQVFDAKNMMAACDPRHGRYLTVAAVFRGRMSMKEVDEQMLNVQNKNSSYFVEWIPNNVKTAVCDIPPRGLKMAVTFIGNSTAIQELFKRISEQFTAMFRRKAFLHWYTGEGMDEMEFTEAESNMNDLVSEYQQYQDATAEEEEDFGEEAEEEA

[4] = molecular target: Tubulin beta-5 chain (Homo sapiens) (UniProt P07437); test: Inhibition of beta tubulin nucleotide site assessed as displacement of cold GDP by [alpha32P]GTP at 100 uM by rapid filtration technique; parameters: scale not given: the % may be the effect or the level left
[5] = molecular target: Tubulin beta-5 chain (Homo sapiens) (UniProt P07437); test: Inhibition of beta tubulin nucleotide site assessed as inhibition of displacement of cold GDP by [alpha32P]GTP at 40 uM by rapid filtration technique
[6] = molecular target: Tubulin beta-5 chain (Homo sapiens) (UniProt P07437); test: Inhibition of beta tubulin nucleotide site assessed as inhibition of displacement of cold GDP by [alpha32P]GTP by rapid filtration technique relative to phomopsin A

| Ratio IC50 [1] | Structure (SMILES) | IC50 (KB; Homo sapiens, KB, 72 h) | other results |
| --- | --- | --- | --- |
| 1.8 | CCC1=C[C@@H]2C[C@](C(=O)OC)(c3cc4c(cc3OC)N(C)[C@H]3[C@@](O)(C(=O)OC)[C@H](OC(C)=O)[C@]5(CC)C=CCN6CC[C@]43[C@@H]65)c3[nH]c4ccccc4c3C[N+](CC(=O)N3CCC[C@H]3C(=O)N[C@H](C(=O)N[C@@H](CC(=O)OCc3ccccc3)C(=O)OCc3ccccc3)[C@@H](C)CC)(C1)C2 | 1300 nM | – |
| 1 | CC[C@]1(O)C[C@@H]2CN(CCc3c([nH]c4ccccc34)[C@@](C(=O)OC)(c3cc4c(cc3OC)N(C)[C@H]3[C@@](O)(C(=O)OC)[C@H](OC(C)=O)[C@]5(CC)C=CCN6CC[C@]43[C@@H]65)C2)C1 [VINBLASTINE] | 1 nM | IC50 [2]: 2100 nM; Activity [3]: 25% |
| 0.9 | CCC1=C[C@@H]2C[C@](C(=O)OC)(c3cc4c(cc3OC)N(C)[C@H]3[C@@](O)(C(=O)OC)[C@H](OC(C)=O)[C@]5(CC)C=CCN6CC[C@]43[C@@H]65)c3[nH]c4ccccc4c3CC[N+](CC(=O)N3CCC[C@H]3C(=O)OC)(C1)C2 | 80 nM | – |
| 2 | CCC1=C[C@@H]2C[C@](C(=O)OC)(c3cc4c(cc3OC)N(C)[C@H]3[C@@](O)(C(=O)OC)[C@H](OC(C)=O)[C@]5(CC)C=CCN6CC[C@]43[C@@H]65)c3[nH]c4ccccc4c3CC[N+](CC(=O)N3CCC[C@H]3C(=O)N[C@H](C(=O)N[C@@H](CC(=O)O)C(=O)O)[C@@H](C)CC)(C1)C2 | 100 nM | – |
| – | C=C(C)[C@@H]1NC(=O)[C@@H](NC)[C@@H](O)c2cc(Cl)c(O)c(c2)O[C@](C)(CC)[C@@H](C(=O)N2CC=C[C@H]2C(=O)N/C(C(=O)N/C(=C/C(=O)O)C(=O)O)=C(\C)CC)NC1=O [PHOMOPSIN A] | – | IC50 [2]: 560 nM; Activity [3]: Active |
| 19.4 | CCC1=C[C@@H]2C[C@](C(=O)OC)(c3cc4c(cc3OC)N(C)[C@H]3[C@@](O)(C(=O)OC)[C@H](OC(C)=O)[C@]5(CC)C=CCN6CC[C@]43[C@@H]65)c3[nH]c4ccccc4c3C[N+](CC(=O)N3CCC[C@H]3C(=O)N[C@H](C(=O)N[C@@H](CC(=O)O)C(=O)O)[C@@H](C)CC)(C1)C2 | 400 nM | – |
| – | CCC1=C[C@@H]2CN(C1)Cc1c([nH]c3ccccc13)[C@@](C(=O)OC)(c1cc3c(cc1OC)N(C)[C@H]1[C@@](O)(C(=O)OC)[C@H](OC(C)=O)[C@]4(CC)C=CCN5CC[C@]31[C@@H]54)C2 (stereo in doubt; 3) [VINORELBINE] | – | IC50 (KB; kb): 40 nM |
| – | CCC1=C[C@@H]2CN(C1)Cc1c([nH]c3ccccc13)[C@@](C(=O)OC)(c1cc3c(cc1OC)N(C)[C@H]1[C@@](O)(C(=O)OC)[C@H](OC(C)=O)[C@]4(CC)C=CCN5CC[C@]31[C@@H]54)C2 (stereo in doubt; 4) [VINORELBINE] | – | IC50 (KB; kb): 1 nM |
| 2 | CCC1=C[C@@H]2C[C@](C(=O)OC)(c3cc4c(cc3OC)N(C)[C@H]3[C@@](O)(C(=O)OC)[C@H](OC(C)=O)[C@]5(CC)C=CCN6CC[C@]43[C@@H]65)c3[nH]c4ccccc4c3C[N+](CC(=O)N3CCC[C@H]3C(=O)OC)(C1)C2 | 100 nM | – |
| 9.4 | CCC1=C[C@@H]2C[C@](C(=O)OC)(c3cc4c(cc3OC)N(C)[C@H]3[C@@](O)(C(=O)OC)[C@H](OC(C)=O)[C@]5(CC)C=CCN6CC[C@]43[C@@H]65)c3[nH]c4ccccc4c3C[N+](CC(=O)N3CCC[C@H]3C(=O)N[C@H](C(=O)OCc3ccccc3)[C@@H](C)CC)(C1)C2 | 50 nM | – |
| 1.3 | CCC1=C[C@@H]2C[C@](C(=O)OC)(c3cc4c(cc3OC)N(C)[C@H]3[C@@](O)(C(=O)OC)[C@H](OC(C)=O)[C@]5(CC)C=CCN6CC[C@]43[C@@H]65)c3[nH]c4ccccc4c3CC[N+](CC(=O)N3CCC[C@H]3C(=O)N[C@H](C(=O)N[C@@H](CC(=O)OCc3ccccc3)C(=O)OCc3ccccc3)[C@@H](C)CC)(C1)C2 | 700 nM | Activity [4]: 55%; Activity [5]: inactive; Activity [6]: inactive; Activity [3]: inactive |
| 1.4 | CCC1=C[C@@H]2C[C@](C(=O)OC)(c3cc4c(cc3OC)N(C)[C@H]3[C@@](O)(C(=O)OC)[C@H](OC(C)=O)[C@]5(CC)C=CCN6CC[C@]43[C@@H]65)c3[nH]c4ccccc4c3CC[N+](CC(=O)N3CCC[C@H]3C(=O)N[C@H](C(=O)OCc3ccccc3)[C@@H](C)CC)(C1)C2 | 300 nM | – |
| 9.4 | CCC1=C[C@@H]2C[C@](C(=O)OC)(c3cc4c(cc3OC)N(C)[C@H]3[C@@](O)(C(=O)OC)[C@H](OC(C)=O)[C@]5(CC)C=CCN6CC[C@]43[C@@H]65)c3[nH]c4ccccc4c3C[N+](CC(=O)N3CCC[C@H]3C(=O)N[C@H](C(=O)O)[C@@H](C)CC)(C1)C2 | 90 nM | – |
| – | CC[C@H](C)[C@H](NC(=O)[C@@H]1CCCN1C(=O)[C@H]1NC(=O)[C@H](C(C)C)NC(=O)[C@@H](NC)[C@@H](O)c2cc(Cl)c(O)c(c2)O[C@]1(C)CC)C(=O)NC(CC(=O)O)C(=O)O (mixture of isomers) | – | IC50 [2]: 400 nM |
| 1.7 | CCC1=C[C@@H]2C[C@](C(=O)OC)(c3cc4c(cc3OC)N(C)[C@H]3[C@@](O)(C(=O)OC)[C@H](OC(C)=O)[C@]5(CC)C=CCN6CC[C@]43[C@@H]65)c3[nH]c4ccccc4c3CC[N+](CC(=O)N3CCC[C@H]3C(=O)N[C@H](C(=O)O)[C@@H](C)CC)(C1)C2 | 700 nM | – |
